# According to ChEMBL document CHEMBL4118259, “Synthesis of sulfadiazinyl acyl/aryl thiourea derivatives as calf intestinal alkaline phosphatase inhibitors, pharmacokinetic properties, lead optimization, Lineweaver-Burk plot evaluation and binding analysis” (Bioorg Med Chem, 2018):
# Legend:
# Details in all cases: Bos taurus
# [1] = compound: O=C(NC(=S)Nc1ccc(S(=O)(=O)Nc2ncccn2)cc1)c1ccc(Cl)cc1; assay: Mixed-type inhibition of calf intestinal alkaline phosphatase assessed as substrate Vmax at 0.015 uM using varying levels of p-NPP as substrate measured every minute for 10 mins by Lineweaver-Burk plot analysis (reference value: 1.2 10^-5deltaA/s)
# Procedure, shortened: (§1)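 Same CIALP buffer and enzyme system with inhibitor at 0.0, 0.015 and 0.3 µM and p-NPP at 10, 5, 2.5, 1.25 and 0.625 mM. Initial velocities were read every minute over the first 10 min after enzyme addition. Inhibition type came from Lineweaver-Burk plots of 1/V vs 1/[S]. Ki came from secondary plots of slope vs inhibitor concentration, Ki′ from intercept vs concentration.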
# [2] = compound: O=C(NC(=S)Nc1ccc(S(=O)(=O)Nc2ncccn2)cc1)c1ccc(Cl)cc1; assay: Mixed-type inhibition of calf intestinal alkaline phosphatase assessed as substrate Vmax at 0.3 uM using varying levels of p-NPP as substrate measured every minute for 10 mins by Lineweaver-Burk plot analysis (reference value: 1.2 10^-5deltaA/s); procedure, shortened: as §1
# [3] = compound: O=C(NC(=S)Nc1ccc(S(=O)(=O)Nc2ncccn2)cc1)c1ccc(Cl)cc1; assay: Mixed-type inhibition of calf intestinal alkaline phosphatase assessed as substrate Km at 0.015 uM using varying levels of p-NPP as substrate by Lineweaver-Burk plot analysis (reference value: 0.833 mM); procedure, shortened: as §1
# [4] = compound: O=C(NC(=S)Nc1ccc(S(=O)(=O)Nc2ncccn2)cc1)c1ccc(Cl)cc1; assay: Mixed-type inhibition of calf intestinal alkaline phosphatase assessed as substrate Km at 0.3 uM using varying levels of p-NPP as substrate by Lineweaver-Burk plot analysis (reference value: 0.833 mM); procedure, shortened: as §1
protein,measurement,setting,value
"Intestinal-type alkaline phosphatase (Bos taurus), P19111 (protein) MQGACVLLLLGLHLQLSLGLVPVEEEDPAFWNRQAAQALDVAKKLQPIQTAAKNVILFLGDGMGVPTVTATRILKGQMNGKLGPETPLAMDQFPYVALSKTYNVDRQVPDSAGTATAYLCGVKGNYRTIGVSAAARYNQCKTTRGNEVTSVMNRAKKAGKSVGVVTTTRVQHASPAGAYAHTVNRNWYSDADLPADAQMNGCQDIAAQLVNNMDIDVILGGGRKYMFPVGTPDPEYPDDASVNGVRKRKQNLVQAWQAKHQGAQYVWNRTALLQAADDSSVTHLMGLFEPADMKYNVQQDHTKDPTLQEMTEVALRVVSRNPRGFYLFVEGGRIDHGHHDDKAYMALTEAGMFDNAIAKANELTSELDTLILVTADHSHVFSFGGYTLRGTSIFGLAPSKALDSKSYTSILYGNGPGYALGGGSRPDVNDSTSEDPSYQQQAAVPQASETHGGEDVAVFARGPQAHLVHGVEEETFVAHIMAFAGCVEPYTDCNLPAPTTATSIPDAAHLAASPPPLALLAGAMLLLLAPTLY",Vmax (10'-6deltaA/s),[1],8
same,Vmax (10'-5deltaA/s),[2],4.9
same,Km,[3],1330 µM
same,Km,[4],2000 µM
